Shown are actives, neighbours in structure and some others; about 3.8% of the full set was active somewhere.
TMEM16A inh: TMEM16A chloride channel inhibitors, primary screen, cell-based, HTS; normalized B-score (activity score, 25-100; higher = stronger inhibition) at 10 µM; AID 588511, 2011; 310,000 compounds, 1.2% hits; HEK293 TMEM16A/YFP iodide influx fluorescence, ionomycin;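 active = ratio plate-corrected score three or more library SD toward inhibition, starting fluorescence score within five deviations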;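 also: score derived from kinetic fluorescence span divided by baseline fluorescence per well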
Target sequence (Q8BHY3 whole entry, looked up): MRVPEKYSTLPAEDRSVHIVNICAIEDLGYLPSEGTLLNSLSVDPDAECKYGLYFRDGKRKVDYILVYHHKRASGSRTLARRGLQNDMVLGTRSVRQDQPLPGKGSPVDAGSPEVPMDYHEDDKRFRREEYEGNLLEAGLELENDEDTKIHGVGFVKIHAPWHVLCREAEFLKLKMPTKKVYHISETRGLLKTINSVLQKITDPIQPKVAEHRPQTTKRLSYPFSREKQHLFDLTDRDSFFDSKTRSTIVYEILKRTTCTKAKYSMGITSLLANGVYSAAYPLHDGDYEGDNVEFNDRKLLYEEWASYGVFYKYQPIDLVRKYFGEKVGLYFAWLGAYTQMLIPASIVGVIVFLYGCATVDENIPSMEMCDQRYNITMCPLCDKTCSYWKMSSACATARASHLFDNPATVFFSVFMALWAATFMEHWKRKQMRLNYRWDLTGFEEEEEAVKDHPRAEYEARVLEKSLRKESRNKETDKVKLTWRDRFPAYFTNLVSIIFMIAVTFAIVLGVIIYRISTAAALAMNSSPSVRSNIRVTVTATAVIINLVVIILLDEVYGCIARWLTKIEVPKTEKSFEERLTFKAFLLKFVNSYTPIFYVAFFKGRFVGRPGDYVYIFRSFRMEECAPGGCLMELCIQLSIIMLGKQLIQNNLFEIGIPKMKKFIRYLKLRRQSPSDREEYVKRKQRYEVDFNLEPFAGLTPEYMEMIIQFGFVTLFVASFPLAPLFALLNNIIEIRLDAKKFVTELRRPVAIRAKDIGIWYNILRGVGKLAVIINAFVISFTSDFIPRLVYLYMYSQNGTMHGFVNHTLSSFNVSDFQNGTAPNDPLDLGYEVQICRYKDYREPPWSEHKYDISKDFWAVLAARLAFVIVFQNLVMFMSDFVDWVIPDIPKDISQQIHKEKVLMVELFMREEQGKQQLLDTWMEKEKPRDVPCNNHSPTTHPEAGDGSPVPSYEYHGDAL
MC4R barr agon: MC4R agonists recruiting beta-arrestin, primary screen, cell-based, luminescence, agonist arm of biased-ligand search; U2OS MC4R beta-arrestin complementation; percent of melanotan II response, DMSO zero; activation, % at 8.9 µM; 360,000 compounds, 0.98% hits; AID 540308, 2011;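 active = activation above a per-plate cutoff, the mean activation of sample wells on that plate plus 3 SD, cut at about 8% in these data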
CSC inhib: cancer stem cell viability inhibitors, primary screen, luminescence; cancer stem cell-like cells viability; inhibition, % at 7.5 µM; 300,000 compounds, 1.1% hits; AID 2717, 2010; in the data active = inhibition above about 75%; tested in HMLE shEcad cells
TMEM16A act: TMEM16A chloride channel activators or potentiators, primary screen, cell-based, HTS | Anoctamin-1 (Mus musculus), Q8BHY3 | HEK293 TMEM16A/YFP-H148Q/I152L, iodide quench fluorescence; active compounds read low | 340,000 compounds, 0.3% hits | B-score at 10 µM | AID 623877, 2012;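 active = fluorescence-ratio B-score plate-corrected deviation score at least 3 library SD below zero, with starting fluorescence score within 5 deviations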;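 also: channel opened by trigger with iodide after compound preincubation; score built on the fluorescence ratio of max minus min over baseline; more negative score means more quench and so TMEM16A activation or potentiation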
Beta cell apopt: inhibitors of cytokine-induced beta cell apoptosis, primary screen, luminescence | INS-1E cytokine-induced death, ATP luminescence, 48 h; percent of positive-control rescue, neutral wells zero | 300,000 compounds, 0.8% hits | protection from apoptosis, % (test concentration not listed) | AID 435005, 2010;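 active = Every replicate reaches about 75%, or at least half do and their mean reaches it too, limit read from the data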;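 also: higher means more ATP so stronger rescue from cytokine killing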
MC4R antagonist: MC4R antagonists of cAMP signaling, primary screen, cell-based, TR-FRET, antagonist arm of biased-ligand search; MC4R-expressing cells, MTII-stimulated cAMP, LANCE TR-FRET; inhibition, % at 6.5 µM; 360,000 compounds, 0.48% hits; AID 540295, 2011;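 active = inhibition above its plate's cutoff, the mean of tested wells on that plate plus 3 SD, cut at about 29% in these data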
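system = U2OS cells with stable human MC4R expression | also added = Melanotan II challenge after compound preincubation | dosing = one concentration, 6.5 µM nominal | incubation = compound 30 min, challenge 1 h, detection 1 h | measured by = TR-FRET with Eu-cAMP and labeled anti-cAMP, 671 nm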
Hits are given with their value; n = inactive; x = not tested or not shown.

SMILES	TMEM16A inh	MC4R barr agon	CSC inhib	TMEM16A act	Beta cell apopt	MC4R antagonist
FC(F)Sc1ccc(NC(=S)NCC2CCCCC2)cc1	100	n	n	n	n	n
CC12CCC(=O)N1C(C(=O)Nc1cccc(S(=O)(=O)N3CCCCCC3)c1)CS2 (stereo unspecified)	n	n	n	n	n	n
CCc1ccc(N2CC(C(=O)OCc3nc4ccsc4c(=O)[nH]3)CC2=O)cc1 (stereo unspecified)	x	n	x	n	n	n
O=C(NCCCN1CCOCC1)c1ccc(Sc2ccccc2Cl)c([N+](=O)[O-])c1	n	n	n	n	n	n
COC(=O)c1sc(NC(=O)CSc2nnnn2-c2cccc(OC)c2)nc1C	n	8.7	n	n	n	n
CCCc1nc2c(sc3nc4c(cc32)COC(C)(C)C4)c(=O)n1CCN(C)C	n	n	n	n	n	n
CCc1cc(C(=O)NC2CCCc3c2cnn3-c2cccc(C)c2C)n(C)n1 (stereo unspecified)	n	x	n	x	99	x
COC(=O)CCC(C)C1CCC2C3CCC4CC(O)CCC4(C)C3CC(O)C12C (stereo unspecified)	x	9.6	x	n	x	n
CC(=O)Nc1ccc(C=NNC(=O)CCCC(=O)NN=Cc2ccc(NC(C)=O)cc2)cc1	x	n	x	n	x	n
CC1=Nc2ccccc2/C1=C/c1c(N)n2c(S(=O)(=O)C(C)C)nsc2nc1=O	n	n	n	n	n	n
CC(CCC(=O)O)C1CCC2C3CC(O)C4CC(O)CC[C@]4(C)C3CCC12C (stereo partly specified)	x	n	x	n	x	n
O=C(CC1SC(=Nc2ccccc2)N(CCc2ccccn2)C1=O)Nc1ccc(F)cc1 (stereo unspecified)	n	n	n	n	n	n
COc1ccc2oc(=O)c(C(=O)N3CCN(C(=O)c4ccco4)CC3)cc2c1	n	n	n	n	n	n
O=C(C1=NN(c2ccccc2)C2C(=O)N(c3ccccc3Cl)C(=O)C12)c1ccccc1 (stereo unspecified)	n	9.1	n	n	n	n
O=C(CSc1ccc(Cl)cc1)Nc1ccc(N2CCN(C(=O)c3ccc(Cl)cc3)CC2)cc1	n	14.0	n	n	n	n
COc1cc(NC(=O)c2cc3ccccc3cc2O)c(OC)cc1Cl	n	n	76	n	111	n
CCOC(=O)c1c(-c2ccc(-c3ccccc3)cc2)csc1NC(=O)CCN1CCOCC1	n	n	105	n	n	n
CCN(CC)c1ccc(C(=O)OCc2cc(=O)oc3cc(O)ccc23)cc1	n	n	84.2	n	n	n
COC1=C/C(=C/c2c(N)n3nc(CC(=O)N4CCCC4)sc3nc2=O)C=CC1=O	n	n	n	-5.7	n	n
CCOC(=O)c1c(-c2ccc(-c3ccccc3)cc2)csc1NC(=O)CNCCN(C)C	n	n	99	n	n	n
COC(=O)c1sc(NC(=O)COc2ccc(OC)cc2)nc1C	n	n	n	n	n	n
O=C(CN1CCN(c2ccc(O)cc2)CC1)Nc1ccc(SC(F)F)cc1	n	n	133.7	n	n	n
CCN(CC)S(=O)(=O)c1ccc(S(=O)(=O)N2CCC(N3CCCCC3)CC2)cc1	n	n	n	n	n	n
CC(C)(C)c1ccc(S(=O)(=O)N2CCN(CC(=O)N3CC(=O)Nc4ccccc43)CC2)cc1	x	n	x	-38	n	n
Cc1c(C(=O)N2CCCC2)c(S(=O)(=O)Nc2ccccc2)c(C)n1C	n	n	n	n	n	n
SMILES	TMEM16A inh	MC4R barr agon	CSC inhib	TMEM16A act	Beta cell apopt	MC4R antagonist
c1ccc(-c2cccc(-c3ccccn3)n2)nc1	n	n	107.0	n	81.5	n
CCN(CC)c1nc(-c2cccc(OC)c2O)nc2ccccc12	n	n	x	n	n	n
C=CCN1C(=O)S/C(=C/c2ccc(Sc3nc4ccccc4[nH]3)o2)C1=O	100	n	n	n	n	n
C#CCOCCOCCOCCNc1nc(N2CCN(C(=O)CCCCCCCCCCNC(=O)[C@H]([C@@H](C)CC)n3cc(CCCCCN)nn3)CC2)nc(N2CCN(C(=O)CCCCCCCCCCNC(=O)[C@@H]([C@H](C)O)n3cc(C)nn3)CC2)n1	n	n	109	-12	81	n
COc1cc2c(cc1NC(=O)Nc1ccc(C)cc1)oc1ccccc12	n	n	88.1	n	n	n
C[C@@H]1CN([C@H](C)CO)C(=O)c2cc(Br)cnc2O[C@@H]1CN(C)Cc1ccc(-c2ccccc2)cc1	x	n	x	x	x	n
COc1cccc(NC(=O)CN(C)C(=O)Cc2c(C)nc3ccccc3c2C)c1	x	n	x	n	n	n
O=C(CCNS(=O)(=O)c1ccc(Br)cc1)NCc1ccco1	n	n	n	n	n	n
CCCCCCN1Cc2ccccc2C1	n	n	n	n	n	n
CCC(=O)NNc1ccc(Br)cc1	n	n	80	n	n	n
O=C(CCN1C(=O)/C(=C/c2ccccc2)SC1=S)NNC(=O)c1cccnc1	n	8.8	n	n	n	n
Cc1cc(C(=O)NC2CCCc3c2cnn3-c2ccc(C)c(C)c2)n(C)n1 (stereo unspecified)	n	n	n	n	110	n
Cc1ccc(Cc2c(C)c(C#N)c3[nH]c4ccccc4n3c2=O)cc1	n	n	n	n	76.8	n
CCc1cc(SC#N)cc(C)c1NC(=O)CCl	n	n	n	n	99	n
COc1ccc2cc(C3CC(c4cccs4)=NN3C(C)=O)c(Cl)nc2c1 (stereo unspecified)	n	n	n	n	n	n
NC(=O)C1CC(=O)N(c2ccc(OCc3ccc(Cl)c(Cl)c3)cc2)C1 (stereo unspecified)	x	n	x	x	x	n
COc1cc2c(cc1NC(=O)CSc1nc3ccccc3[nH]1)oc1ccccc12	n	n	79.7	n	n	n
CCOC(=O)N1N=C(CC)CC1(O)C(F)(F)F (stereo unspecified)	n	n	n	-11.2	n	n
Cc1ccccc1NC(=S)Nc1cccc2cnccc12	n	n	n	n	129	n
COc1ccc(CCNC(=O)CC(=O)N/N=C\c2ccc(OCC(N)=O)cc2)cc1OC	x	n	x	x	x	n
CCC(=O)N1CCC1(C)C(=O)Nc1ncc(C)s1 (stereo unspecified)	x	n	x	x	x	n
CC[C@]12c3[nH]c4ccc(OC)cc4c3CCN1C(=O)C(CC(=O)NC(C)(C)C)C[C@@H]2C(=O)N1CCN(C(=O)c2ccco2)CC1 (stereo partly specified)	x	n	x	x	x	n
COc1ccc(CCC(=O)OCC(=O)Nc2sccc2C(N)=O)cc1	x	n	n	-5.3	n	n

Compound activity (PubChem)
